Data: ChEMBL document CHEMBL3352450, “Indazole-type alkaloids from Nigella sativa seeds exhibit antihyperglycemic effects via AMPK activation in vitro” (J Nat Prod, 2014)

Columns and labels:
HepG2 [1] = experiment: Toxicity against human HepG2 cells at 100 uM; assay type: cell-based; details: hepg2, 100 µM
HepG2 [2] = experiment: Increase in glucose consumption in human HepG2 cells grown under low-glucose medium assessed as reduction in glucose levels at 25 uM incubated for 7 hrs by glucose assay; assay type: functional; set-up: scale not given: the % may be the effect or the level left
Summary of the method: (§1)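 HepG2 cells (kept in high-glucose DMEM with 10% FBS) were seeded at 4.0 × 10^4 cells/well for 8 h. They were then held overnight in low-glucose ([…]) medium with 2 mM glutamine and 1% FBS. Treatment lasted 7 h in that medium, with DMSO stocks and 0.1% DMSO as solvent control. Medium glucose was read by colorimetric kit at 490 nm, with 3 replicates, as mean ± SD.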

[3] = molecular target: AMP-activated protein kinase, AMPK (Homo sapiens) (UniProt P54646+O43741+P54619+Q9UGJ0+Q9Y478+Q13131+Q9UGI9); experiment: Increase in AMPK phosphorylation in human HepG2 cells at 25 to 100 uM incubated for 24 hrs by Western blotting method; assay type: cell-based
Summary of the method: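 HepG2 cells were grown in 6-well plates for 8 h, then held overnight in low-glucose medium and treated for 24 h. Lysis was in RIPA buffer with BCA protein assay. 20 μg/lane was run on 8% SDS-PAGE and blotted to PVDF, blocked in 5% milk, and probed overnight for p-AMPK (Thr172), AMPK and β-actin. HRP secondary was applied for 1 h, with ECL detection on film.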

HepG2 [4] = experiment: Increase in glucose consumption in human HepG2 cells grown under low-glucose medium assessed as reduction in glucose levels at 1 mM incubated for 7 hrs by glucose assay; assay type: functional; set-up: scale not given: the % may be the effect or the level left; summary of the method: as §1

Row | SMILES | Activity (HepG2 [1]) | Activity (HepG2 [2]) | Activity [3] | Activity (HepG2 [4])
1 | C[C@@]1(O)CC(=O)c2c(n3[n+](c2-c2ccc(O)cc2)CCCC3)C1 | Non-toxic | 8% |  | 
2 | Cc1cc(O)c2c[n+]3n(c2c1)CCCC3 | Non-toxic | 8% |  | 
3 | COc1cc(C)cc2c1c(-c1ccc(O)cc1)[n+]1n2CCCC1 | Non-toxic | 8% |  | 
4 | COc1cc(C)cc2c1c(-c1ccc(O[C@@H]3O[C@H](CO)[C@@H](O)[C@H](O)[C@H]3O)cc1)[n+]1n2CCCC1 | Non-toxic | 29% | Dose-dependent effect | 
5 | Cc1cc(O)c2c(-c3ccc(O)cc3)[n+]3n(c2c1)CCCC3 | Non-toxic | 8% |  | 
6 | CN(C)C(=N)NC(=N)N [METFORMIN] |  |  |  | 24%
7 | COc1cc(C)cc2c1c[n+]1n2CCCC1 | Non-toxic | 8% | Dose-dependent effect | 
